Laboratory results published in PubChem BioAssay.
Calls of active or inactive are those of the source.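 Rule for the calls, unless noted: active = viability at or below 10% of carrier control in both of two separate runs; inconclusive = viability at or below 10% in only one of the two runs; inactive = the rest.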

Experiments:
[1] = Her2 expression decrease, cell viability multiplex – SKBR3 breast tumor cells, AlphaScreen, ATP viability, primary screen (AID 461;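 active = Her2 level under about 52% in both replicate screens, with viability over 70% of control, limit read from the data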;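 for Her2 level: lower value means less Her2 protein in the cells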;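 for viability: percent of carrier control wells set as 100% viability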); settings: SKBR3 Her2 protein level, 18-24 h, measured here: SKBR3 viability, ATP luminescence, at 10 µM
[2] = target: Receptor tyrosine-protein kinase erbB-2 (Homo sapiens) (UniProt P04626); test: as above; settings: 18-24 h, at 10 µM, stronger effect = lower value
[3] = reduced viability of SK-BR-3 breast cancer cells – cell-based, 24 h, human, pilot screen (AID 572); settings: SK-BR-3 viability, CellTiter-Glo luminescence, at 10 µM, stronger effect = lower value;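 note: compound exposure lasted between 18 and 24 h rather than exactly 24 h; 100% = carrier-treated control wells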
[4] = HUVEC growth inhibition – cell-based, human, primary screen (AID 575;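 active = viability at or below 30% in both replicate assays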;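 note: 100% = median of untreated cell wells with 0.1% DMSO on each plate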); settings: HUVEC proliferation, CellTiter-Glo luminescence, 72 h; at 10 µM; stronger effect = lower value
Procedure, shortened: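 Test system: HUVEC primary cells. Quantity: 1250 endothelial cells in each well. Dosing: single-point 10 µM, DMSO 0.1% final. Incubation: 72 h treatment at 37 °C. Measured by: CTG luminescence. Control set: DMSO cell controls and MePR drug controls. Plate: collagen-coated 384-well format.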

[5] = H69AR cell proliferation blockers – human, duplicate replicates, primary screen (AID 580;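 active = viability at or under a set limit in both replicates, limit being median viability minus 3 SD, cut at about 48% in these data, passing the limit was not always enough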;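 note: 100% = mean luminescence of untreated wells and 0% = no signal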); settings: H69AR lung tumor cells viability, ATP luminescence, 72 h; at 10 µM; stronger effect = lower value
[6] = MRP1 drug-resistance reversers in H69AR cells – cell-based, doxorubicin co-treatment, pilot screen (AID 601;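 active = viability loss from added drug above about 55%, and viability with drug at most 40%, in both replicates, limit read from the data, passing the limit was not always enough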); settings: CellTiter-Glo, 72 h, at 10 µM; for differential viability (reversal): stronger effect = higher value
[7] = yeast transport mutant growth inhibition pilot in 384-well plates, post-Golgi transport modulator project (AID 636; in the data active = inhibition above about 31%); settings: absorbance 615 nm, about 18 h, stronger effect = higher value
[8] = growth suppression of yeast trafficking mutant, preliminary HTS, modulators of trafficking downstream of Golgi apparatus project, 1536-format plate, OD 615 nm (AID 637; in the data active = inhibition above about 30%); settings: yeast transport mutant growth, absorbance 615 nm, 18 h; stronger effect = higher value
[9] = H69AR cells + 2 uM doxorubicin, measured here: viability with 2 uM doxorubicin, stronger effect = lower value
[10] = H69AR cells, compound alone cytotoxicity

Sequence of Receptor tyrosine-protein kinase erbB-2 (Homo sapiens) (P04626 whole entry, looked up): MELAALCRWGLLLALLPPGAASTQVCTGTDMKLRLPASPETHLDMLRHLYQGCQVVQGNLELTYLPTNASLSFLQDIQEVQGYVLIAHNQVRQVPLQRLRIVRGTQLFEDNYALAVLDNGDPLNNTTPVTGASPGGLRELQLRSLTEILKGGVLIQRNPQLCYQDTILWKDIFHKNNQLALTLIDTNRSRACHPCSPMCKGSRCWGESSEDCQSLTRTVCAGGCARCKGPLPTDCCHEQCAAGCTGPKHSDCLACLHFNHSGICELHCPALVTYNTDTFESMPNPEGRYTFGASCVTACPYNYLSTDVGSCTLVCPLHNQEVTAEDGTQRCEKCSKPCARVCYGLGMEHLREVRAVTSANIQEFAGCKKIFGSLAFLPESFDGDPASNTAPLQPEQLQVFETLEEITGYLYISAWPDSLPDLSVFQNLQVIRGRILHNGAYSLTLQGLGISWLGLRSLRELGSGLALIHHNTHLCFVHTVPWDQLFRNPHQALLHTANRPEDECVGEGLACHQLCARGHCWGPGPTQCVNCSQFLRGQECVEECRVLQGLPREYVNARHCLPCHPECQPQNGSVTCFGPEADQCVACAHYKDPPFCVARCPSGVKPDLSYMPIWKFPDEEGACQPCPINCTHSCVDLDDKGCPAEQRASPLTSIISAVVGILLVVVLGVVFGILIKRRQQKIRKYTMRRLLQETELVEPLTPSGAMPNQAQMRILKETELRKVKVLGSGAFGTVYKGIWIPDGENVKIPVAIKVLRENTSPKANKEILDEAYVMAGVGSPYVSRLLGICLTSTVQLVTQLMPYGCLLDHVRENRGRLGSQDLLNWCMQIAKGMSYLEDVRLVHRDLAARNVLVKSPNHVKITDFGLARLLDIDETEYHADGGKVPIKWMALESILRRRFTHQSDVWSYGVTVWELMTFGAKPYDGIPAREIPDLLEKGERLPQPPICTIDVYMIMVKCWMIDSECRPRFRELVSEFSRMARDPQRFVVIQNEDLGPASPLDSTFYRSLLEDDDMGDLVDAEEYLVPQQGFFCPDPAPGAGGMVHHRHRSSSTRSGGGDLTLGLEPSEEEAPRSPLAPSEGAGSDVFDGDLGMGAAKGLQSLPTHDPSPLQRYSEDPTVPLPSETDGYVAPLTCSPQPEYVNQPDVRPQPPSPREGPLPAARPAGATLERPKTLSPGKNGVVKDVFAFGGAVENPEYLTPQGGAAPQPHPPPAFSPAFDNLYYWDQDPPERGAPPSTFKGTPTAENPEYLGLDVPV

Compound	viability [1] [%]	Her2 level [2]	viability [3]	viability [4]	viability [5]	differential viability (reversal) ([6]; H69AR cells + 2 uM doxorubicin)	viability [6, 9] [%]	viability [6, 10] [%]	inhibition [7]	inhibition [8]
CC1(C)Cc2c(c(N3CCOCC3)nc3sc(C#N)c(N)c23)CS1	92	122% (inactive)	92% (inactive)	85.2% (inactive)	83.3% (inactive)	-1.22% (inactive)	84.5	83.3	0.9% (inactive)	-8.67% (inactive)
Cn1c(=O)c2c(nc(N3CCCCC3)n2CCSc2nc3ccccc3o2)n(C)c1=O	100	105% (inactive)	100% (inactive)	88.4% (inactive)	82.2% (inactive)	1.8% (inactive)	80.4	82.2	-0.67% (inactive)	-6.39% (inactive)
O=C(C1CC1)N1CCc2cc(S(=O)(=O)N(CCO)Cc3ccccc3)ccc21	94	102% (inactive)	94% (inactive)	77% (inactive)	98.8% (inactive)	-1.38% (inactive)	100	98.8	-0.4% (inactive)	-0.33% (inactive)
COc1ccccc1NC(=O)c1ccc(NC(=O)CSc2nnnn2C)cc1	92	96% (inactive)	92% (inactive)	84% (inactive)	13.1% (active)	-25.5% (inactive)	38.7	13.1	-6% (inactive)	-2.13% (inactive)
COc1ccc(NC(=O)CN2CCCCC2)cc1	108	108% (inactive)	108% (inactive)	90.2% (inactive)	88.2% (inactive)	5.94% (inactive)	82.3	88.2	-5.58% (inactive)	-10% (inactive)
CCOC(=O)Cn1c(CN2CCN(c3cccc(Cl)c3)CC2)nc2c1c(=O)[nH]c(=O)n2C	92.5	87% (inactive)	92.5% (inactive)	69% (inactive)	72.5% (inactive)	-6.24% (inactive)	78.7	72.5	0% (inactive)	1.17% (inactive)
Cn1c(=O)c2c(nc(SCC(=O)O)n2Cc2cccc(C(F)(F)F)c2)n(C)c1=O	97.5	84% (inactive)	97.5% (inactive)	94.7% (inactive)	95.6% (inactive)	5.41% (inactive)	90.2	95.6	-4.67% (inactive)	0.81% (inactive)
COc1ccc(Cc2noc(-c3ccc(C)cc3)n2)cc1	91	131% (inactive)	91% (inactive)	90.1% (inactive)	91.2% (inactive)	14.9% (inactive)	76.3	91.2	4.87% (inactive)	45.8% (active)
COc1ccccc1OCCOc1ccccc1/C=N/n1cnnc1	81.5	104% (inactive)	81.5% (inactive)	96.4% (inactive)	70.9% (inactive)	-22.5% (inactive)	93.5	70.9	1.28% (inactive)	-5% (inactive)
CC(C)(C)n1nnnc1CN1CCN(C2CCCC2)CC1	84	84% (inactive)	84% (inactive)	101% (inactive)	104% (inactive)	3.04% (inactive)	101	104	-7.7% (inactive)	-2.3% (inactive)
COCCNC(=O)CC(NS(=O)(=O)c1ccc(NC(C)=O)cc1)C(C)C (stereo not given)	97	122% (inactive)	97% (inactive)	81.2% (inactive)	95.1% (inactive)	11.4% (inactive)	83.7	95.1	-4.74% (inactive)	5% (inactive)
CC1CCc2cc(F)cc3c(O)c(C(=O)NCC4CCCO4)c(=O)n1c23 (stereo not given)	93.5	94% (inactive)	93.5% (inactive)	80.8% (inactive)	85.6% (inactive)	-8.57% (inactive)	94.2	85.6	0.66% (inactive)	-9.84% (inactive)
COc1ccc(-c2ccc(Nc3ccc(S(=O)(=O)N4CCCC4)cc3)nn2)cc1OC	77.5	70.5% (inactive)	77.5% (inactive)	61.6% (inactive)	53.6% (inactive)	-2.87% (inactive)	56.5	53.6	-6.8% (inactive)	-1.97% (inactive)
O=c1c2ccccc2cnn1-c1nc2ccccc2s1	91	73% (inactive)	91% (inactive)	63.6% (inactive)	81.6% (inactive)	0.15% (inactive)	81.4	81.6	-7.3% (inactive)	-3.33% (inactive)
CCn1c(SCc2nc3ccccc3c(=O)[nH]2)nnc1-c1cccnc1	84.5	98% (inactive)	84.5% (inactive)	104% (inactive)	95.2% (inactive)	4.33% (inactive)	90.9	95.2	-0.13% (inactive)	-0.16% (inactive)
Cc1sc2ncn3ncnc3c2c1C	91	96.5% (inactive)	91% (inactive)	50.7% (inactive)	90.5% (inactive)	-8.71% (inactive)	99.2	90.5	6.13% (inactive)	4.26% (inactive)
CC(C)(C)n1ncc2c(=O)n(CC(=O)NCCc3ccccc3)cnc21	88	108% (inactive)	88% (inactive)	107% (inactive)	90.9% (inactive)	-4.92% (inactive)	95.8	90.9	0.92% (inactive)	-6.13% (inactive)
C=CCn1c(SCC2=C(C(=O)OCC)C(C)NC(=O)N2)nnc1C1CCCCC1 (stereo not given)	100	105% (inactive)	100% (inactive)	83.6% (inactive)	91.5% (inactive)	-4.74% (inactive)	96.2	91.5	-5.06% (inactive)	-0.98% (inactive)
Cc1ccc2[nH]c(=O)c(CN(CCCN3CCOCC3)C(=O)Nc3cccc(Cl)c3)cc2c1	75.5	75% (inactive)	75.5% (inactive)	47% (inactive)	55.4% (inactive)	5.47% (inactive)	49.9	55.4	-3.33% (inactive)	2.13% (inactive)
COc1ccc(C(=O)N2CCN(c3nc4cc(C)ccc4cc3C#N)CC2)c(OC)c1	112	98% (inactive)	112% (inactive)	88.1% (inactive)	85.4% (inactive)	-9.04% (inactive)	94.5	85.4	-2.73% (inactive)	-1.75% (inactive)
CCOC(=O)/C(C#N)=C1\Nc2ccccc2N=C1N(CC(C)C)CC(C)C	80	104% (inactive)	80% (inactive)	86.2% (inactive)	84.2% (inactive)	-5.4% (inactive)	89.6	84.2	-4.13% (inactive)	-2.79% (inactive)
COCCN1C(=O)C(=O)/C(=C(/O)c2cccc(OC)c2)C1c1ccncc1 (stereo not given)	99	104% (inactive)	99% (inactive)	101% (inactive)	93% (inactive)	-3.51% (inactive)	96.5	93	-0.26% (inactive)	3.64% (inactive)
CCOC(=O)c1sc(C)c2c1NC(C)(c1cccs1)NC2=O (stereo not given)	105	96.5% (inactive)	105% (inactive)	83.6% (inactive)	82.5% (inactive)	-8.16% (inactive)	90.6	82.5	-1.73% (inactive)	-6.94% (inactive)
CCC(Sc1ccc2nnc(-c3ccc(F)cc3)n2n1)C(=O)OC (stereo not given)	110	90% (inactive)	110% (inactive)	86.4% (inactive)	83% (inactive)	45% (inactive)	38	83	-7.7% (inactive)	2.5% (inactive)
CCCN1C(=O)SC(CC(=O)Nc2ccc(Br)cc2)C1=O (stereo not given)	105	112% (inactive)	105% (inactive)	77.7% (inactive)	95.8% (inactive)	4.58% (inactive)	91.2	95.8	-2.24% (inactive)	-8.41% (inactive)
O=C1CN(Cc2ccccc2)C(=NCc2ccco2)S1	97	74% (inactive)	97% (inactive)	97.7% (inactive)	86.7% (inactive)	4.9% (inactive)	81.8	86.7	-6.49% (inactive)	2.95% (inactive)
CC(C)(C)OC(=O)N1CC(O)CC1C(=O)OCC(=O)c1ccc(Cl)cc1 (stereo not given)	95	91% (inactive)	95% (inactive)	109% (inactive)	84% (inactive)	-6.24% (inactive)	90.3	84	-5.68% (inactive)	11.5% (inactive)
CCOC(=O)C1=C(C)NC(C)=C(C(=O)OCC)C1c1cc(N)ccc1OC(F)F	78.5	108% (inactive)	78.5% (inactive)	76.6% (inactive)	111% (inactive)	4.41% (inactive)	106	111	0.91% (inactive)	-7.21% (inactive)
